# Beta cell apopt – blocks beta cell apoptosis. AID 435005. 300,000 compounds, 0.8% hits. protection from apoptosis, % (test concentration not listed). INS-1E cytokine-induced death, ATP luminescence, 48 h; percent of positive-control rescue, neutral wells zero;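 active means Every replicate reaches about 75%, or at least half do and their mean reaches it too, limit read from the data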;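 further: 0% = cytokine-treated negative control wells and 100% = positive control rescue; higher means more ATP so stronger rescue from cytokine killing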
# Mot1-301 SUMO – blocks SUMOylation pathway, rescuing yeast Mot1-301 growth; 320,000 compounds, 1% hits; S. cerevisiae Mot1-301 growth rescue, ATP luminescence, 38.5C; percent above DMSO median, 100 means doubled; growth rescue, % at 18.8 µM;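 active means every valid replicate shows activation above 250% relative to neutral control wells; inactive means the rest, any valid replicate at or below 250%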;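 further: OY570 slx delta 5 strain wells were the positive control but not used for scaling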
# CSC inhib – blocks cancer stem cells; 300,000 compounds, 1.1% hits; inhibition, % at 7.5 µM; cancer stem cell-like cells viability, luminescence; in the data active means inhibition above about 75%; tested in HMLE shEcad cells
# WT yeast gro inh – growth inhibition of WT yeast, mitochondrial fusion screen. mitochondrial fusion phenotypic screen, WT strain. inhibition, % at 10 µM. 190,000 compounds, 2.1% hits. AID 1362; in the data active means inhibition above about 58%; tested in S. cerevisiae
# Efflux pump mplx – antifungal efflux pump inhibition, Nile Red retention | inhibition, % at 10 µM | AID 485275 | S. cerevisiae Candida pump triplex | 330,000 compounds, 0.44% hits;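 active means plate passing quality check with inhibition over a set limit, or well fluorescence over plate mean plus 4 SD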;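 further: Nile Red retained in pooled yeast measured as flow cytometry median fluorescence; 0% = buffer negative control and 100% = Enniatin B positive control; higher means more Nile Red kept so more efflux inhibition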
# T cruzi repl – blocks replication of Trypanosoma cruzi; T. cruzi beta-gal in NIH3T3, luminescence, 90 h; inhibition, % (concentration not given with the values); 300,000 compounds, 1.4% hits; AID 1885;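 active means mean inhibition across valid replicates above about 55%, limit read from the data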;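 further: signal also drops with host cell toxicity which is not excluded here; 0% = plate median of DMSO wells and 100% = zero luminescence signal; higher percent means less beta-gal luminescence so fewer parasites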
#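 compound dosing = single 50 nL compound addition per well in DMSO | material = NIH/3T3 host cells with β-galactosidase reporter T. cruzi | input = 5,000 host fibroblasts per well | timing = ≥90 h infection period, 3 h prior cell attachment | read-out basis = percent inhibition of parasite-derived β-gal signal | detection = GalScreen β-gal luminescence, detergent lysis, 60 min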
# Cmpd fluor yeast – counter-screen for efflux pump inhibitors: compound fluorescence; fluorescence ratio to DMSO, % at 10 µM; S. cerevisiae AD/pABC3, flow cytometry; AID 588517; shares compounds with Efflux pump mplx; 1,700 compounds, 4% hits;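 active means fluorescence ratio to DMSO above its plate's cutoff, the plate mean ratio plus 5 SD, cut at about 210% in these data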;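 further: unstained yeast with no Nile Red so the signal is compound autofluorescence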
# CaMdr1 efflux inh – blocks the Candida albicans Mdr1 efflux pump in yeast; AID 588518; inhibition, % at 10 µM; shares compounds with Efflux pump mplx; S. cerevisiae AD/CaMDR1, Nile Red efflux, flow cytometry; 1,700 compounds, 1% hits; in the data active means inhibition above about 26%;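 further: 0% = DMSO vehicle and 100% = reference inhibitor; higher means more Nile Red retained so more efflux inhibition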
# CaCdr2 efflux inh – Candida Cdr2 efflux pump inhibition; shares compounds with Efflux pump mplx; S. cerevisiae AD/CaCDR2, Nile Red retention, flow cytometry; Nile Red retention ratio vs DMSO, % at 10 µM; 1,700 compounds, 4% hits; AID 588520; in the data active means Nile Red retention ratio vs DMSO above about 190%;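 further: higher ratio means more blocking of Cdr2 efflux of the dye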
# Cdr1 pump inh – inhibitors of Candida albicans Cdr1 efflux pump. shares compounds with Efflux pump mplx. 1,700 compounds, 1% hits. inhibition, % at 10 µM. S. cerevisiae AD/CaCDR1, Nile Red efflux, flow cytometry. AID 588522;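 active means inhibition above the screen-wide mean plus twice its standard deviation, cut at about 32% in these data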
# Starred values were filed as active, the others as inactive; x = no result given. Sampled rows, rich in hits. Any-hit rate of the full collection: about 4.8%.
SMILES,Beta cell apopt,Mot1-301 SUMO,CSC inhib,WT yeast gro inh,Efflux pump mplx,T cruzi repl,Cmpd fluor yeast,CaMdr1 efflux inh,CaCdr2 efflux inh,Cdr1 pump inh
O=C(CCCn1c(=S)[nH]c2cc3c(cc2c1=O)OCO3)N1CCN(c2ccccc2)CC1,6,-12,-14,22,0,23,x,x,x,x
COc1ccc(NC(=O)C(NC(=O)c2ccc(=O)[nH]c2)c2ccccc2)cc1 (stereo not given),-5,7,0,-1,0,-2,x,x,x,x
CNc1nc(-c2c(C)n(C)c3ccc(OC)cc23)cs1,x,-3,x,x,0,34,x,x,x,x
COc1ccc(S(=O)(=O)N2CCOCC2)cc1NC(=O)COC(=O)CC1CC2CCC1C2 (stereo not given),-5,-16,12,x,0.8*,x,105,0,91,0
CC(C)Cn1c(SCC#N)nc2ccccc2c1=O,3,-1,63,-4,0,-2,x,x,x,x
CCOc1ccc(Cn2ccnc2)cc1[N+](=O)[O-],-10,-8,6,12,0,17,x,x,x,x
CCOC(=O)c1ccc(CSc2nnc(N)s2)cc1,-2,-22,10,-1,1.8*,-3,103,0,112,0
COc1cccc(CNC(=O)CCC2CCCN(Cc3ccc4c(c3)CCO4)C2)c1 (stereo not given),-8,59,-7,x,0,48,x,x,x,x
CC(SCc1ccccc1)C(=O)N/N=C/c1ccc(OCC(=O)NCc2ccco2)cc1 (stereo not given),-2,0,3,-1,14*,-11,118,0,94,1
O=C(/C=C/c1cccs1)N1CCC2(CC1)Oc1ccc(F)cc1C(=O)C21CC(c2ccccc2)=NO1 (stereo not given),-2,-9,x,x,0.6*,-17,108,0,95,0
O=C(CS(=O)(=O)c1ccccc1)Nc1nnc(-c2cccs2)o1,x,x,-9,x,0,24,x,x,x,x
O=C(CN1C(=O)NC2(CCCCCC2)C1=O)NCc1ccc(Cl)cc1,0,17,-21,x,0,x,x,x,x,x
CCOc1ccccc1OCCCC(=O)Nc1cc(S(=O)(=O)N2CCOCC2)ccc1OC,6,4,-22,x,0,x,x,x,x,x
CCn1ncc(Br)c1C(=O)Nc1ccc(C(=O)OC(C)C)cc1,3,-8,12,20,0,12,x,x,x,x
O=C(NCc1ccc(Cl)cc1)N1CCc2ccccc2C1,2,330,4,x,1.3*,-2,106,0,108,0
CCc1ccc(-c2cc3c(=O)n(CC(=O)NCCN4CCCCC4C)nc(C)n3n2)cc1 (stereo not given),11,-5,80*,x,1.0*,36,108,0,104,0
O=C1C2C(C(=O)N1c1ccccc1)N1CCCN1C2c1ccccc1 (stereo not given),x,10,-4,-3,0,3,x,x,x,x
CCOc1ccc(-c2c(C(=O)N/N=C/c3ccc(O)cc3)nnn2-c2nonc2N)cc1,-7,-31,3,x,0,7,98,0,101,0
COc1ccc(OC)c2sc(N3CCCCC3)nc12,2,0,10,14,1.1*,-2,103,0,95,0
O=C(CNC(=O)C1COc2ccccc2O1)N/N=C\c1cccc(O)c1 (stereo not given),-1,-7,5,-12,7.6*,6,89,0,87,0
CC[n+]1c(/C=C/c2ccc(OC)c(OC)c2)ccc2ccccc21,-5,41,-2,x,0.7*,39,177,0,107,0
CCN(CC)S(=O)(=O)c1cccc(C(=O)OCC(=O)NCCN2C(=O)CSC2=O)c1,3,6,x,x,0,x,92,0,85,0
COc1cc2c(cc1O)CCN(C(=O)c1ccco1)C2C (stereo not given),x,8,-5,3,1.2*,-9,97,0,110,0
CC(C)NC(=O)Nc1cccc2c1O[C@H](CN(C)S(=O)(=O)c1ccc(F)cc1)[C@@H](C)CN([C@H](C)CO)C2=O,x,x,x,x,0,x,112,0,106,0
CCCn1c(-c2cc(OC)c(OC)c(OC)c2)nc2c1c(=O)[nH]c(=O)n2Cc1ccccc1,3,11,x,x,0.7*,17,99,0,110,0
SMILES,Beta cell apopt,Mot1-301 SUMO,CSC inhib,WT yeast gro inh,Efflux pump mplx,T cruzi repl,Cmpd fluor yeast,CaMdr1 efflux inh,CaCdr2 efflux inh,Cdr1 pump inh
CN1CCN(c2ccc(S(=O)(=O)N3CCOCC3)cc2NC(=O)Cc2ccccc2F)CC1,-5,0,x,x,0,x,x,x,x,x
O=C(CSc1cccc[n+]1[O-])Nc1ccccc1Oc1ccccc1,7,4,-2,-12,1.0*,82*,110,0,119,0
Cc1c(NC(=O)c2ncn[nH]2)cccc1-c1nc2ccccc2s1,0,17,31,0,6.2*,-8,101,0,98,0
CCOc1ccccc1-c1nnc(SCC(=O)NC2(C#N)CCCC2)o1,2,18,-13,x,0,x,x,x,x,x
O=C(Nc1cccnc1)c1ccc2snnc2c1,2,-15,0,6,0,4,x,x,x,x
C=CCn1c(=S)[nH]c2sccc2c1=O,2,-1,6,-7,0.8*,8,95,0,98,0
CC1(C)CC(=O)N(c2cc(Cl)ccc2Cl)C(=O)C1,-7,-17,-13,x,0,0,x,x,x,x
NC(=S)NNC(=O)[C@@H]1CCCC[C@@H]1C(=O)O,6,1,-12,-1,15*,-3,101,0,104,0
Cc1cc(Cl)ccc1N(CC(=O)NCc1ccccc1)S(C)(=O)=O,1,-1,-8,x,0,-2,x,x,x,x
O=C(CNC(=O)c1nn(Cc2ccccc2)c(=O)c2ccccc12)Nc1ccc(F)c(F)c1F,1,0,-4,x,0.9*,x,101,0,108,0
CCSc1cc(N2CCCC2)nc(-c2ccc(C)cc2)n1,2,-4,39,-10,0,3,110,0,104,0
COc1ccc(S(=O)(=O)N/N=C(/C)c2ccncc2)cc1,-4,89,-2,x,5.7*,1,101,0,114,0
NC(=O)c1nc(-c2ccco2)nc2c1[nH]c(=O)n2-c1ccc(Cl)c(Cl)c1,30,1,1,x,1.2*,3,107,0,105,0
CC(=O)OCCC(NS(=O)(=O)OCC(Cl)(Cl)Cl)c1ccccc1 (stereo not given),0,6,2,x,0.7*,-14,111,0,106,0

# Screening results from PubChem.
